Experimental data: ChEMBL document CHEMBL4396876, “Antisulfatase, Osteogenic, and Anticancer Activities of Steroid Sulfatase Inhibitor EO-33 in Mice” (J Med Chem, 2019)

Key:
Mus musculus [1] = assay: (§1) In vivo inhibition of STS in ovariectomized Balb/c mouse assessed as reduction in E1S-stimulated uterus weight at 5 mg/kg, sc administered once daily starting from day 2 to day 10 using MC/EtOH formulation and E1S addition on day 5 to 10 measured on day 11 relative to control; type: functional
Summary of the method: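 Female Balb/c mice (15–20 g) ovariectomized under isoflurane, 5/group. Inhibitor given SC in 0.1 mL MC:EtOH (92:8) on days 2–10. E1S (2 µg/mouse, BID) or E1 (0.06 µg/mouse, ID) given SC on days 5–10. Vehicle controls included. Uterus dissected and weighed on day 11. Means ± SEM.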

Mus musculus [2] = assay: as §1, with “Ex” for “In”, “mouse liver homogenates” for “mouse”, “transformation of [3H]-E1S into [3H]-E1” for “E1S-stimulated uterus weight”, “11 by liquid scintillation counting method” for “11”; type: functional
Summary of the method: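 Livers collected on day 11 from the OVX Balb/c uterotrophic protocol and homogenized in cold pH 7.4 phosphate buffer with protease inhibitors. 2000 g supernatant, 100 or 500 µg protein, incubated with [3H]-E1S/E1S (final 1 µM) in PBS for 2 h at 37 °C. Xylene extraction, then scintillation counting of both phases. Result given as % E1 formed. Triplicate.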

[3] = (§2) Drug level in Balb/c mouse treated with 2-{[4-({(Furan-2-ylmethyl)[(5-methylthiophen-2-yl)-methyl]amino}methyl)phenyl]carbonyl}-1,2,3,4-tetrahydroisoquinolin-7-yl Sulfamate assessed as metabolite formation at 30 mg/kg, sc administered as single dose using MC/EtOH formulation by LC-MS/MS analysis; type: ADME, organism-based; conditions: in vivo
Summary of the method: (§3)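 Phenol metabolite EO-29 measured by LC-MS/MS in plasma of female Balb/c mice fasted 8 h, then given a single 30 mg/kg dose of the sulfamate in MC:EtOH (92:8), 0.1 mL, SC or by gavage. Sampled at 1, 3, 7, 12 and 24 h by cardiac puncture (2–3 mice/group).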

[4] = as §2, with “po” for “sc”, “administered via gavage” for “administered”; type: ADME, organism-based; conditions: in vivo; summary of the method: as §3
Mus musculus [5] = assay: Osteogenic activity in ovariectomized-induced C57BL/6 mouse model of osteoporosis assessed as recovery of tibia weight at 1 mg/kg, sc administered 6 days per week for 70 days relative to control; type: functional
Summary of the method: (§4)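 Female C57BL/6 mice (63–70 days) ovariectomized under isoflurane; sham controls kept. 8/group, dosed SC in 0.1 mL MC:EtOH (92:8) for 70 days. Tibias excised and weighed (mg/g body weight). Calcium measured by ICP-MS after calcination at 600 °C for 6 h and HNO3 microwave digestion; expressed as mg/g tibia.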

Mus musculus [6] = assay: Osteogenic activity in ovariectomized-induced C57BL/6 mouse model of osteoporosis assessed as recovery of tibia calcium content at 1 mg/kg, sc administered 6 days per week for 70 days by Triple Quad ICP-MS analysis relative to control; type: functional; summary of the method: as §4
Mus musculus [7] = assay: Estrogenic activity in ovariectomized-induced C57BL/6 mouse model of osteoporosis assessed as stimulation of uterus weight at 1 mg/kg, sc administered 6 days per week for 70 days measured post last dose by necropsy analysis; type: ADME, organism-based; conditions: in vivo
[8] = Hepatotoxicity in ovariectomized-induced C57BL/6 mouse model of osteoporosis assessed as effect on liver weight at 1 mg/kg, sc administered 6 days per week for 70 days measured post last dose by necropsy analysis; type: toxicity, organism-based; conditions: in vivo
[9] = Toxicity in ovariectomized-induced C57BL/6 mouse model of osteoporosis assessed as effect on body weight at 1 mg/kg, sc administered 6 days per week for 70 days measured post last dose; type: organism-based; conditions: in vivo
Summary of the method: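 Female C57BL/6 mice, 63-70 days old, ovariectomized under isoflurane (sham-operated controls), randomized by weight into groups of 8. Treated SC in 0.1 mL MC:EtOH (92:8) over 70 days; sham and OVX controls received vehicle alone. Mice weighed at the end of the protocol before necropsy.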

Mus musculus [10] = assay: Osteogenic activity in ovariectomized-induced C57BL/6 mouse model of osteoporosis assessed as recovery of tibia weight at 5 ug/kg, sc treated for 70 days relative to control; type: functional; summary of the method: as §4
Mus musculus [11] = assay: Osteogenic activity in ovariectomized-induced C57BL/6 mouse model of osteoporosis assessed as recovery of tibia calcium content at 5 ug/kg, sc treated for 70 days by Triple Quad ICP-MS analysis relative to control; type: functional; summary of the method: as §4

SMILES: COc1cc2c(cc1OS(N)(=O)=O)CC[C@@H]1[C@@H]2CC[C@@]2(C)[C@H]1CC[C@@]2(O)Cc1ccccc1
- inhibition in vivo at 5 mg/kg (Mus musculus [1]): 71%
- inhibition in vivo at 5 mg/kg (Mus musculus [2]): 100%

SMILES: Cc1ccc(CN(Cc2ccc(C(=O)N3CCc4ccc(O)cc4C3)cc2)Cc2ccco2)s1
- Drug metabolism [3]: Metabolite_Detected
- Drug metabolism [4]: Metabolite_Detected

SMILES: O=C(c1ccc(OCCN2CCCCC2)cc1)c1c(-c2ccc(O)cc2)sc2cc(O)ccc12 [RALOXIFENE]
- Activity (Mus musculus [5]): 100%
- Activity (Mus musculus [6]): 100%
- Activity (Mus musculus [7]): Toxic
- Activity [8]: Non-Toxic
- Activity [9]: Non-Toxic

SMILES: C[C@]12CC[C@@H]3c4ccc(O)cc4CC[C@H]3[C@@H]1CC[C@@H]2O [ESTRADIOL]
- Activity (Mus musculus [10]): 100%
- Activity (Mus musculus [11]): 100%
